Screening results: PubChem BioAssay, Broad Institute
Most compounds without a hit are left out; they make up all but 3.8% or so of the library.
Xi reactivation: activators of inactive X chromosome reactivation, primary screen, imaging, XiGFP fibroblasts, GFP high-content imaging, set 2. XiGFP mouse fibroblasts, % GFP-positive cells imaging, 3 d; cells co-treated with 5-aza-dC sensitizer; scaled so ellipticine positive control = 100%. hit rate 0.055% among 360,000. activation, % at 7.58 µM;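 active means mean normalized replicate activation at least 10% and every replicate at or above 10%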;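 further: 0% = median of on-plate neutral control wells and 100% = ellipticine 6 µM median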
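Material: XiGFP fibroblasts, SV40-immortalized. Buffer or medium: DMEM plus 5-aza-dC sensitizer. Compound: single concentration per compound, delivered by pin transfer. Times: 3 days compound exposure. Controls: ellipticine 6 µM.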
SIRT5 block: SIRT5 desuccinylase inhibitors, primary screen, biochemical, fluorescence imaging, single point, set 5 | NAD-dependent protein deacylase sirtuin-5, mitochondrial (Homo sapiens), Q9NXA8 | Purified SirT5, succinyl-peptide AMC, trypsin-coupled fluorescence | inhibition, % at 15 µM | hit rate 1.1% among 330,000 | AID 652115, 2013; in the data active means inhibition above about 15%
Target sequence (Q9NXA8 whole entry, looked up): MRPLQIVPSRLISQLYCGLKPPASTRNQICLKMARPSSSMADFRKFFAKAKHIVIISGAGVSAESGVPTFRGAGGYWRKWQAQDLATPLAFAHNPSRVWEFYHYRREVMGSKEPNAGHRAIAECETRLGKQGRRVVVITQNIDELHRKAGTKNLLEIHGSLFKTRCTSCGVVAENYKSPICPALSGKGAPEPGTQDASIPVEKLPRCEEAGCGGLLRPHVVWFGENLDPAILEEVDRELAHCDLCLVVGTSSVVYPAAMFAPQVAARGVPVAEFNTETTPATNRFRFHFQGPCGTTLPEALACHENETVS
ARNT TACC3 PPI: disruptors of ARNT/TACC3 protein interaction, primary screen, biochemical, AlphaScreen, single concentration; Transforming acidic coiled-coil-containing protein 3 (Homo sapiens), Q9Y6A5; inhibition, % at 9.99 µM; hit rate 0.66% among 390,000; AlphaScreen His-ARNT PAS-B/GST-TACC3 binding, luminescence; TACC3 fragment carries E629A point mutation;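 active means mean inhibition of replicates at least 50% and at least half of replicates each reaching 50%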;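 further: 0% = complete ARNT plus TACC3 wells and 100% = ARNT alone without TACC3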
FGF22 binding: binders of human FGF22 protein, primary screen, FGF22 synaptogenesis inhibitor project, biophysical, thermal shift, single point. recombinant FGF22 thermal shift, SYPRO orange fluorescence; percent of sucrose octasulfate shift, DMSO zero. Fibroblast growth factor 22 (Homo sapiens), Q9HCT0. activity (Tm shift, normalised), % at 9.99 µM. hit rate 1.5% among 340,000;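 active means mean Tm shift, scaled 0 neutral to 100 positive control, at about 1.3% or above, every replicate too, limit read from the data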
Target sequence (Q9HCT0 whole entry, looked up): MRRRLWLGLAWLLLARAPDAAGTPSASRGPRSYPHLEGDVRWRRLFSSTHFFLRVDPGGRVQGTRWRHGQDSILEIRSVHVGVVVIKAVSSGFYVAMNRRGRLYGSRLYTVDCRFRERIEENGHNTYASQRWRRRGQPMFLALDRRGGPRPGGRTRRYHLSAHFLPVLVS
FN deposition inh: inhibitors of fibronectin matrix deposition, primary screen, AH1F cells, Alexa488-fibronectin fluorescence, plate reader; hit rate 0.086% among 350,000; AH1F fibroblasts, overnight; inhibition, % at 12.6 µM;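 active means mean inhibition across replicates of 30% or more, regardless of how many single replicates reach that level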;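 further: positive control wells lacked labelled fibronectin entirely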
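Assay system: AH1F fibroblasts / Quantity: 10000 cells per well / Medium: DMEM plus 2% serum, read in PBS / Reagent: labelled fibronectin 24 nM / Dosing: single dose, pinned / Times: 1 h cell attachment, overnight exposure to compound and label / Signal: fluorescence, ex 485 nm, em 525 nm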
DENV2 CPE: inhibitors of DENV2 cytopathic effect, primary screen, cell-based, plate reader, single concentration; DENV2-infected cells, cytopathic effect rescue; CPE inhibition, % at 9.99 µM; hit rate 1.7% among 350,000; AID 651640, 2012; in the data active means CPE inhibition above about 20%, passing the limit was not always enough; tested in BHK-21 cells;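 further: 0% = median of neutral control wells and 100% = median of positive control wells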
* marks the source's active call; other numbers are inactive results.

How did COc1ccc(Br)cc1CN1CCC(N2CCCC2)CC1 do in these assays?
Xi reactivation: 0; SIRT5 block: 1; ARNT TACC3 PPI: 0; FGF22 binding: 0; FN deposition inh: 4; DENV2 CPE: 25*

What do the screens show for `C[C@@H]1CN([C@H](C)CO)C(=O)Cc2cc(NS(=O)(=O)c3ccccc3)ccc2O[C@H]1CN(C)Cc1ccc(Oc2ccccc2)cc1`?
Xi reactivation: 0; SIRT5 block: 14; ARNT TACC3 PPI: 5; FGF22 binding: 0; DENV2 CPE: inconclusive

Results for CC(C)NC(=O)Nc1ccc2c(c1)CC(=O)N(C)C[C@@H](C)[C@H](CN(C)S(C)(=O)=O)O2 ?
Xi reactivation: 0; FN deposition inh: -13

Results for O=C(CCNC(=O)c1ccco1)Nc1ccc(Cl)cc1F ?
Xi reactivation: 0; SIRT5 block: -2; ARNT TACC3 PPI: -4; FGF22 binding: 0; FN deposition inh: -1; DENV2 CPE: 28*

Results for C[C@@H]1CN([C@H](C)CO)C(=O)c2cc(-c3cccc(F)c3)cnc2O[C@H]1CN(C)C(=O)C1CCC1 ?
Xi reactivation: -1; SIRT5 block: 0; ARNT TACC3 PPI: -1; FGF22 binding: 0; FN deposition inh: -7; DENV2 CPE: 1

Results for COCc1cc(CN2CCCC2)c(O)c2ncccc12 ?
ARNT TACC3 PPI: 60*

How did C[C@@H]1CN([C@@H](C)CO)C(=O)c2cc(-c3cccc(F)c3)cnc2O[C@H]1CN(C)C do in these assays?
Xi reactivation: 0; SIRT5 block: 20*; ARNT TACC3 PPI: -6; FGF22 binding: 0; FN deposition inh: -4; DENV2 CPE: 7

What do the screens show for `COc1ccc(CNC(=O)COC(=O)CN2C(=O)NC3(CCCC3)C2=O)cc1`?
Xi reactivation: 0; SIRT5 block: 0; ARNT TACC3 PPI: -9; FGF22 binding: 0; FN deposition inh: -8; DENV2 CPE: 29*

How did O=C(CNC(=O)c1cccnc1)N/N=C/c1ccc(O)cc1O do in these assays?
Xi reactivation: 0; SIRT5 block: 3; ARNT TACC3 PPI: 80*; FGF22 binding: 0; FN deposition inh: 3; DENV2 CPE: 7

Results for Cc1ccc(S(=O)(=O)NC[C@@H]2CC[C@@H]3[C@@H](CN3C(=O)CN(C)C)O2)cc1 ?
SIRT5 block: -8; DENV2 CPE: -2

What do the screens show for `COc1ccc2c3c([nH]c2c1)[C@H](CO)N(C(=O)Nc1ccc(F)cc1)CC31CN(S(=O)(=O)c2cccs2)C1`?
Xi reactivation: 0

How did O=C(c1ccco1)N1CCN(Cc2cccc([N+](=O)[O-])c2)CC1 do in these assays?
Xi reactivation: 0; SIRT5 block: -3; ARNT TACC3 PPI: -4; FGF22 binding: 44*; FN deposition inh: 7; DENV2 CPE: inconclusive

What do the screens show for `CCC1(CC)Cc2ccccc2-c2[nH]c(=S)[nH]c(=O)c21`?
Xi reactivation: 0; SIRT5 block: 0; ARNT TACC3 PPI: -6; FGF22 binding: 0; FN deposition inh: -1; DENV2 CPE: 0

Results for CCCc1cc(=O)n2[nH]c(C)nc2n1 ?
ARNT TACC3 PPI: -29; FN deposition inh: -5

How did C/C(=N\NC(=O)c1ccccc1O)c1cccc(NC(=O)c2ccccc2)c1 do in these assays?
Xi reactivation: 0; SIRT5 block: 6; ARNT TACC3 PPI: -2; FGF22 binding: 0; FN deposition inh: 2; DENV2 CPE: 3

What do the screens show for `COc1ccc(C(=O)c2sc3nc(C)cc(-c4cccs4)c3c2N)cc1OC`?
Xi reactivation: 25*; SIRT5 block: 0; ARNT TACC3 PPI: -11; FGF22 binding: 1; FN deposition inh: -7; DENV2 CPE: -8

How did CCNC(=S)N/N=C/c1cc(C)n(-c2ccc(Cl)cc2)c1C do in these assays?
Xi reactivation: 0; SIRT5 block: 16*; ARNT TACC3 PPI: -3; FGF22 binding: 0; FN deposition inh: -34; DENV2 CPE: 6

Results for O=C(c1ccccn1)N1CC2(C1)[C@@H](c1ccccc1)[C@@H](CO)N2C(=O)C1CC1 ?
Xi reactivation: 0; SIRT5 block: 2; FGF22 binding: 0; FN deposition inh: -9; DENV2 CPE: -6

How did CCOC(=O)N1CCN(S(=O)(=O)c2c(C)nc3scc(C)n3c2=O)CC1 do in these assays?
Xi reactivation: 0; SIRT5 block: 31*; ARNT TACC3 PPI: -4; FGF22 binding: 0; FN deposition inh: 2; DENV2 CPE: 1

Results for COc1ccc(S(=O)(=O)N(C)C[C@@H]2Oc3ccc(NC(=O)Nc4ccccc4)cc3CC(=O)N([C@@H](C)CO)C[C@@H]2C)cc1 ?
Xi reactivation: 0; SIRT5 block: 2; ARNT TACC3 PPI: -1; FGF22 binding: 0; FN deposition inh: 6; DENV2 CPE: -6

What do the screens show for `CN(C)CC(=O)N[C@H]1CC[C@@H](CC(=O)O)O[C@@H]1CO`?
Xi reactivation: 0; SIRT5 block: -3; FN deposition inh: 5; DENV2 CPE: -4

How did CC1=NN(C(=O)c2ccc(Cn3cc([N+](=O)[O-])cn3)cc2)C(O)(C(F)(F)F)C1 (centres undefined) do in these assays?
Xi reactivation: 0; SIRT5 block: 18*; ARNT TACC3 PPI: -1; FGF22 binding: 0; FN deposition inh: -3

Results for COc1ccccc1C#Cc1ccc2c(c1)O[C@H](CN(C)Cc1cncnc1)[C@@H](C)CN([C@H](C)CO)S2(=O)=O ?
Xi reactivation: 26*; SIRT5 block: -6; ARNT TACC3 PPI: 3; FGF22 binding: 0; DENV2 CPE: -4
